inhibition, Activity and Imax data for 6 molecules are collected here from ChEMBL document CHEMBL3244046, “Cardenolide analogues. 7. Synthesis and biological activity of some new steroidal guanylhydrazones” (J Med Chem, 1978).

The source made the active and inactive calls.

Series [1] is filed under the species Cavia porcellus. Briefly: Inhibition of Na(+)/K(+) ATPase-mediated phosphohydrolase activity in guinea pig myocardium at 5 X 10^-5 M after 30 mins relative to control. Format: tissue-based. An outline of the steps:
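Crude membranes from guinea pig myocardium (5-10 units activity; unit = µmol Pi liberated/mg protein/h) incubated 37 °C, 30 min. Substrate consumption under 15% without drug. Dose-response curves over 10⁻⁸–10⁻⁴ M, duplicate determinations; values read from curves.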

In series [2] the test system is Left cardiac atrium. As to the kind of experiment: Toxicity in guinea pig left atrium assessed as tissue arrest at 5 X 10^-5 M relative to control. Format: tissue-based, Cavia porcellus. Particulars: 50 µM. The method in brief: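 Electrically paced guinea pig left auricle (Krebs-Henseleit, 32 °C, O₂/5% CO₂, about 1 g resting tension, 10-ms pulses at 100/min, 20% above threshold) given cumulative drug doses up to 10⁻⁴ M. Toxicity was scored as tissue arrest, which follows the inflection of the dose-response curve.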

Series [3] is filed under the species Cavia porcellus. Briefly: Inhibition of ouabain-insensitive Mg(2+)-ATPase-mediated phosphohydrolase activity in guinea pig myocardium at 1 X 10^-5 M after 30 mins relative to control. The class given is tissue-based. The method in brief: (§1)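 Guinea pig myocardial crude membranes were incubated 30 min at 37 °C without Na⁺ and K⁺. Ouabain-insensitive Mg²⁺-ATPase activity was measured as inorganic phosphate released (µmol/mg protein/h), with and without drug. Substrate use stayed under 15%. Dose-response curves covered 10⁻⁸–10⁻⁴ M, run in duplicate, and values were taken from the curves.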

The species named for series [4] is Cavia porcellus. Briefly: Inhibition of Na(+)/K(+) ATPase-mediated phosphohydrolase activity in guinea pig myocardium at 1 X 10^-5 M after 30 mins relative to control. Format: tissue-based. An outline of the steps: (§2)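 Crude guinea pig myocardial membrane preparation (5-10 units each enzyme; µmol Pi/mg protein/h), incubated 37 °C for 30 min. Substrate consumption stayed below 15%. Dose-response curves spanned 10⁻⁸–10⁻⁴ M in duplicate, and values were read from the curves.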

Series [5] is filed under the species Cavia porcellus. Briefly: Inhibition of ouabain-insensitive Mg(2+)-ATPase-mediated phosphohydrolase activity in guinea pig myocardium at 5 X 10^-5 M after 30 mins relative to control. The class given is tissue-based. The method in brief: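 Guinea pig myocardial crude membranes (5-10 units; µmol Pi/mg protein/h), assayed without Na+ and K+ (ouabain-insensitive activity), with and without drug, 37 °C for 30 min. Substrate use under 15% in drug-free controls. Drug tested 10⁻⁸–10⁻⁴ M in duplicate; values taken from dose-response curves.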

The subject of series [6] is Left cardiac atrium. Briefly: Inotropic activity in guinea pig left atrium assessed as change in isometric force of contraction at 1 X 10^-5 M relative to control. The class given is functional, Cavia porcellus. An outline of the steps:
(§3)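 Guinea pig left auricle in Krebs-Henseleit at 32 °C, gassed with O₂/5% CO₂ under about 1 g resting tension. Pacing used 10-ms rectangular pulses at 100/min and 20% above threshold voltage. Change in isometric contraction was referenced to control atria. Cumulative dose-response curves ran up to 10⁻⁴ M.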

Series [7] relates to Left cardiac atrium. As to the kind of experiment: Negative inotropic activity in guinea pig left atrium assessed as isometric force of contraction at 10^-8 to 10^-4 M relative to control. Format: functional, tissue-based. To be noted: Cavia porcellus. An outline of the steps: (§4)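 Guinea pig left auricle in Krebs-Henseleit, 32 °C, gassed O2/5% CO2, resting tension about 1 g. Paced with 10-ms rectangular pulses at 100/min, voltage 20% above threshold. Cumulative dose-response curves up to 10⁻⁴ M. Isometric contraction changes computed against control atria.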

Series [8] concerns Left cardiac atrium. Briefly: Inotropic activity in guinea pig left atrium assessed as change in isometric force of contraction at 5 X 10^-5 M relative to control. Format: functional, Cavia porcellus. The method in brief: as §4
Series [9] is filed under the species Cavia porcellus. Briefly: Inhibition of ouabain-insensitive Mg(2+)-ATPase-mediated phosphohydrolase activity in guinea pig myocardium at 2 X 10^-6 M after 30 mins relative to control. The class given is tissue-based. An outline of the steps: as §1
The species entered for series [10] is Cavia porcellus. Briefly: Inhibition of Na(+)/K(+) ATPase-mediated phosphohydrolase activity in guinea pig myocardium at 2 X 10^-6 M after 30 mins relative to control. Format: tissue-based. An outline of the steps: as §2
For series [11], the system named is Left cardiac atrium. Briefly: Inotropic activity in guinea pig left atrium assessed as change in isometric force of contraction at 2 X 10^-6 M relative to control. Format: functional, Cavia porcellus. The method in brief: as §3

Consider `C[C@]12CC[C@H](O)C[C@H]1CC[C@@H]1[C@@H]2CC[C@]2(C)[C@@H](/C=N\NC(=N)N)CC[C@]12O`, for which the inhibition (commonly how much of the control response was suppressed) in [1] stood at 53%; in series [3] it was 0%; in [4], 20%; in series [5], 0%. Moreover, the Activity result in series [2] is listed as “Toxic”; in [6], 120%.

`C[C@]12CC[C@H](O)C[C@H]1CC[C@@H]1[C@@H]2CC[C@]2(C)[C@@H](/C=N\NC(=N)N)CC[C@@H]12`: the inhibition in series [1] and in series [5] was 55% in each case. The outcome in [7] was Active. In series [8], the Activity is listed as -45%.

In the case of `C[C@]12CC[C@@H](O)C[C@H]1CC[C@@H]1[C@@H]2CC[C@]2(C)[C@@H](/C=N\NC(=N)N)CC[C@@H]12`, the values for the inhibition in [1] and in series [5] were 37% and 45%, respectively. Besides, the result in series [7] was Active. For the same molecule, the Activity in series [8] was -10%.

Turning to `C[C@]12CC[C@H](O)C[C@H]1CC[C@@H]1[C@@H]2CC[C@]2(C)[C@@H](C3=CC(=O)OC3)CC[C@]12O` [DIGITOXIGENIN], the inhibition in series [9] was 0%; in series [10] it was 60%. Also, in series [11], the Activity amounted to 130%.

In turn, `C[C@]12CC[C@H]3[C@@H](CCC4=C[C@@H](O)CC[C@@]43C)[C@@H]1CC[C@@H]2/C=N\NC(=N)N` came in with an inhibition in series [1] of 54%. Moreover, the outcome in series [7] was Active. The Imax in [5] was 30%. Also, the Activity in series [8] is on record as -18%.

In series [1], `C[C@]12CC[C@H](O)C[C@@H]1CC[C@@H]1[C@@H]2CC[C@]2(C)[C@@H](/C=N\NC(=N)N)CC[C@@H]12` yielded an inhibition of 40%. The outcome in [7] was Active. The molecule also came in with an Imax in [5] of 43%. The Activity in series [8] is reported as -50%.
